ChEMBL document CHEMBL4732112, “Synthesis and in vitro evaluation of novel spiroketopyrazoles as acetyl-CoA carboxylase inhibitors and potential antitumor agents” (Eur J Med Chem, 2021)
Calls of active or inactive are those of the source. No cut-off for these calls is given here.

Experiments:
HepG2 [1] = test: Cell cycle arrest in human HepG2 cells assessed as accumulation at G2/M phase at 10 uM measured after 48 hrs by propidium iodide staining based flow cytometry (reference value: 13.58%); assay type: functional
HepG2 [2] = test: Induction of apoptosis in human HepG2 cells assessed as necrotic cells at 10 uM measured after 48 hrs by Annexin V-FITC/propidium iodide staining based flow cytometry (reference value: 0.22%); assay type: functional
Summary of the method: (§1)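 HepG2 cells incubated with the stated concentrations for 48 h, harvested, and stained with Annexin V-FITC and propidium iodide protected from light. Viable, early apoptotic, late apoptotic and necrotic fractions quantified by flow cytometry. Mean ± SD, n=3.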

HepG2 [3] = test: Antiproliferative activity against human HepG2 cells assessed as combination index at 0.7 uM measured after 72 hrs in presence of 1.4 uM doxorubicin by MTT assay; assay type: functional
HepG2 [4] = test: Cell cycle arrest in human HepG2 cells assessed as reduction in CDK4 expression at 10 uM measured after 48 hrs by Western blot analysis relative to control; assay type: functional; parameters: scale not given: the % may be the effect or the level left
Summary of the method: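 HepG2 cells treated for 48 h and lysed. Lysates cleared at 12000 rpm for 15 min and protein measured by BCA. Run on SDS-PAGE, transferred to PVDF, blocked in 5% BSA, primary antibody at 4 °C overnight, then DyLight 800 secondary. Infrared imaging and densitometry against β-actin. Mean ± SD, n=3.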

Acetyl-CoA carboxylase 1 [5] = molecular target: T1, Acetyl-CoA carboxylase 1 (Homo sapiens, UniProt Q13085); test: Inhibition of ACC1 in human HepG2 cells assessed as reduction in intracellular malonyl-CoA level measured after 48 hrs by ELISA; assay type: cell-based; details: dose 1-10 µM
Summary of the method: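 HepG2 cells plated and exposed to the compound at several concentrations for 48 h. Cells washed with PBS, lysed in 1% Triton X-100 and spun 12000 rpm, 4 °C, 15 min. Malonyl-CoA measured by ELISA kit and triglyceride by GPO-POP kit, each normalised to BCA protein. Reported relative to control, mean ± SD, n=3.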

HepG2 [6] = test: Antiproliferative activity against human HepG2 cells assessed as combination index at 0.35 uM measured after 72 hrs in presence of 0.7 uM doxorubicin by MTT assay; assay type: functional
MDA-MB-231 = test: Antiproliferative activity against human MDA-MB-231 cells assessed as cell growth inhibition at 10 uM after 72 hrs by MTT assay relative to control; assay type: functional; details: read-out: GI
Summary of the method: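 Cells were DMEM/10% FBS cultures at 37 °C, 5% CO2, seeded at 3×10^3 per well and exposed for 72 h after 24 h attachment. Read-out was MTT with formazan in DMSO and absorbance at 550 nm, expressed as inhibition rate versus control.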

[7] = Cytotoxicity against HUVEC assessed as cell viability at 100 uM after 72 hrs by MTT assay relative to control; assay type: cell-based; details: human, HUVEC cells, read-out: Activity
Summary of the method: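 HUVEC kept in RPMI 1640 with 10% FBS at 37 °C, 5% CO2. Seeded at 3×10^3 per well and treated at 100 µM for 72 h after 24 h attachment. Viability by MTT with absorbance at 550 nm, as percent of control. Mean ± SD, n=3.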

Acetyl-CoA carboxylase 1 [8] = molecular target: T1, Acetyl-CoA carboxylase 1; test: Inhibition of recombinant human C-terminal His-tagged ACC1 (1 to 2383 residues) expressed in baculovirus infected Sf9 insect cells preincubated for 15 mins followed by substrate addition and measured after 60 mins by ADP-glo luminescence assay
Summary of the method: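 Recombinant ACC1 in assay buffer preincubated with inhibitor in DMSO for 15 min at room temperature. Reaction started with substrate mixture and run 60 min at room temperature. Stopped with ADP-Glo reagent for 40 min, then detection reagent for 40 min to convert ADP to ATP, read by luminescence. Mean of two independent experiments.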

HepG2 [9] = test: Induction of apoptosis in human HepG2 cells assessed as reduction in Bcl2 expression measured after 48 hrs by Western blot analysis; assay type: functional, cell-based; details: dose 1-10 µM
Summary of the method: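 Western blots for Bcl-2, Bax, cleaved caspase-3 and cleaved PARP in HepG2 cells after 48 h treatment (1, 5, 10 μM for PARP). Lysates cleared, protein quantified by BCA, run on SDS-PAGE to PVDF, blocked in 5% BSA, primary overnight at 4 °C, DyLight 800 secondary. Infrared scanning and densitometry normalized to β-actin. Mean ± SD, n=3.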

HepG2 [10] = test: Cell cycle arrest in human HepG2 cells assessed as accumulation at G0/G1 phase at 5 uM measured after 48 hrs by propidium iodide staining based flow cytometry (reference value: 56.24%); assay type: functional
HepG2 [11] = test: Induction of apoptosis in human HepG2 cells assessed as late apoptotic cells at 10 uM measured after 48 hrs by Annexin V-FITC/propidium iodide staining based flow cytometry (reference value: 0.19%); assay type: functional; summary of the method: as §1
HepG2 [12] = test: Antiproliferative activity against human HepG2 cells assessed as combination index at 1.4 uM measured after 72 hrs in presence of 2.8 uM doxorubicin by MTT assay; assay type: functional
HepG2 [13] = test: Antiproliferative activity against human HepG2 cells assessed as cell growth inhibition after 72 hrs by MTT assay; assay type: functional, cell-based; details: HepG2, 72 h
Summary of the method: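 HepG2, A549 or MDA-MB-231 cells grown in DMEM with 10% FBS and penicillin/streptomycin at 37 °C, 5% CO2. Seeded at 3×10^3 per well, left 24 h, then exposed to a range of concentrations for 72 h. MTT added for 4 h, formazan dissolved in DMSO, absorbance read at 550 nm. Mean ± SD, n=3.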

HepG2 [14] = test: Antiproliferative activity against human HepG2 cells assessed as cell viability at 0.5 uM measured after 5 days in presence of 10 uM palmitate by MTT assay relative to control; assay type: functional; details: HepG2, 120 h, time 5 day, read-out: Activity
Summary of the method: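 HepG2 treated with 0.5 μM plus 0, 10 or 25 μM palmitate for 1, 3 and 5 days. Palmitate was complexed with 5% fatty-acid-free BSA from a 5 mM solution, then diluted in serum-free DMEM to final concentration. Viability (% control) by MTT. Mean ± SD, n=3.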

HepG2 [15] = test: Antiproliferative activity against human HepG2 cells assessed as reduction in cell viability measured after 72 hrs in presence of doxorubicin by MTT assay; assay type: functional, cell-based; details: dose 0.0875-1.4 µM
HepG2 [16] = test: Induction of apoptosis in human HepG2 cells assessed as nuclear fragmentation at 1 to 10 uM measured after 48 hrs by Hoechst 33258 staining based fluorescence microscopic analysis; assay type: functional, cell-based; details: dose 1-10 µM
Summary of the method: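 HepG2 cells exposed to varying concentrations for 48 h in 6-well plates. Stained with Hoechst 33258 in the dark for 20 min, then nuclear morphology inspected by fluorescence microscopy.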

HepG2 [17] = test: Cell cycle arrest in human HepG2 cells assessed as accumulation at S phase at 1 uM measured after 48 hrs by propidium iodide staining based flow cytometry (reference value: 30.18%); assay type: functional
HepG2 [18] = test: Induction of apoptosis in human HepG2 cells assessed as increase in late apoptotic cells measured after 48 hrs by Annexin V-FITC/propidium iodide staining based flow cytometry; assay type: functional, cell-based; details: dose 1-10 µM; summary of the method: as §1
HepG2 [19] = test: Induction of apoptosis in human HepG2 cells assessed as viable cells at 10 uM measured after 48 hrs by Annexin V-FITC/propidium iodide staining based flow cytometry (reference value: 95.6%); assay type: functional; details: read-out: Activity; summary of the method: as §1
HepG2 [20] = test: Cell cycle arrest in human HepG2 cells assessed as accumulation at G0/G1 phase at 10 uM measured after 48 hrs by propidium iodide staining based flow cytometry (reference value: 56.24%); assay type: functional

Compound `CC(C)(C)n1cc2c(n1)C(=O)CC1(CCN(C(=O)c3cc(-c4ccncc4)nc4ccccc34)CC1)O2` has an Activity (HepG2 [1]) of 4.9%, an Activity (HepG2 [2]) of 0.64% and a CI (HepG2 [3]) of 0.599. For the same compound, the Activity (HepG2 [4]) was 60.76%, the inhibition (Acetyl-CoA carboxylase 1 [5]) was “Dose-dependent effect” and the CI (HepG2 [6]) was 0.816. It also gave an inhibition of growth at 10 µM (MDA-MB-231) of 72.2%, a viability at 72 h, 100 µM [7] of 95.2% and an IC50 (Acetyl-CoA carboxylase 1 [8]) of 11.3 nM. The Activity (HepG2 [9]) was “Dose-dependent effect”, the Activity (HepG2 [10]) was 78.83% and the Activity (HepG2 [11]) was 45.5%. The CI (HepG2 [12]) was 0.366, the IC50 (HepG2 [13]) was 380 nM and the viability at 0.5 µM (HepG2 [14]) was 68.9%. For the same compound, the Activity (HepG2 [15]) was “Dose-dependent effect”, the Activity (HepG2 [16]) was “Active” and the Activity (HepG2 [17]) was 21.46%. For the same compound, the Activity (HepG2 [18]) was “Dose-dependent effect”, the viability at 10 µM (HepG2 [19]) was 12.2% and the Activity (HepG2 [20]) was 88.61%.
